# Tests used:
# Liver microsome = experiment: Drug level in human liver microsomes treated with lapatinib at 50 uM by LC/MS/MS analysis; type: ADME
# Method in brief: (§1)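 Lapatinib 50 μM (added in DMSO) incubated 30 min at 37°C in 100 mM potassium phosphate pH 7.4 with HLM 1 mg/mL or recombinant CYP3A4+b5 / CYP3A5+b5 100 pmol/mL. Reaction started with NADPH 1 mM. Protein re-isolated by ultracentrifugation (100,000 x g, 4°C, 60 min), washed (KCl/EDTA), resuspended in phosphate buffer, ±2 mM ferricyanide 10 min 37°C, quenched with acetonitrile, then high-resolution LC/MS profiling.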
# Cytochrome P450 3A4 = Cytochrome P450 3A4 (Homo sapiens, UniProt P08684); experiment: Activity of recombinant CYP3A4 (unknown origin) assessed as compound formation treated with lapatinib at 50 uM by LC/MS/MS analysis; type: ADME; conditions: recombinant enzyme; method in brief: as §1
# Chain of Cytochrome P450 3A4 (P08684 whole entry): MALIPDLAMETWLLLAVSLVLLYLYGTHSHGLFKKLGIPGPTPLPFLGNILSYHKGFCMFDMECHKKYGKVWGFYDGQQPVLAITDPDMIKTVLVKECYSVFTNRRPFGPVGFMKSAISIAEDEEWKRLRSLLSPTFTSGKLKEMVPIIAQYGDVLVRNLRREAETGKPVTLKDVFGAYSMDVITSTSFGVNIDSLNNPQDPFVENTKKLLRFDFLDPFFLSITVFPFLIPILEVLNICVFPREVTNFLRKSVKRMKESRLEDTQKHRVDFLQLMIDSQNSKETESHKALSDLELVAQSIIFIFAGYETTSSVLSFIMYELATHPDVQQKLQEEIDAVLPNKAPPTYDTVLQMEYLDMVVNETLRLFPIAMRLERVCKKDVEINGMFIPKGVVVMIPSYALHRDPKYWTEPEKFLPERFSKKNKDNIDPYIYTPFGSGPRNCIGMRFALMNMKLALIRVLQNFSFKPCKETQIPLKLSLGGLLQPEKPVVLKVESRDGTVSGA
# [1] = Retention time of the compound by LC/MS/MS analysis relative to lapatinib; type: physicochemical
# Method in brief: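 Phenyl UPLC column (1.7 μm, 2.1 x 100 mm), 0.1% formic acid in water/acetonitrile, 0.4 mL/min. Gradient: 10% organic for 1 min, to 90% over 13 min, held 0.5 min. Detection by accurate-mass MS. Retention times expressed relative to lapatinib.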
# Cytochrome P450 3A5 = Cytochrome P450 3A5 (Homo sapiens, UniProt P20815); experiment: Activity of recombinant CYP3A5 (unknown origin) assessed as compound formation treated with lapatinib at 50 uM by LC/MS/MS analysis; type: ADME; conditions: recombinant enzyme; method in brief: as §1
# Chain of Cytochrome P450 3A5 (P20815 whole entry): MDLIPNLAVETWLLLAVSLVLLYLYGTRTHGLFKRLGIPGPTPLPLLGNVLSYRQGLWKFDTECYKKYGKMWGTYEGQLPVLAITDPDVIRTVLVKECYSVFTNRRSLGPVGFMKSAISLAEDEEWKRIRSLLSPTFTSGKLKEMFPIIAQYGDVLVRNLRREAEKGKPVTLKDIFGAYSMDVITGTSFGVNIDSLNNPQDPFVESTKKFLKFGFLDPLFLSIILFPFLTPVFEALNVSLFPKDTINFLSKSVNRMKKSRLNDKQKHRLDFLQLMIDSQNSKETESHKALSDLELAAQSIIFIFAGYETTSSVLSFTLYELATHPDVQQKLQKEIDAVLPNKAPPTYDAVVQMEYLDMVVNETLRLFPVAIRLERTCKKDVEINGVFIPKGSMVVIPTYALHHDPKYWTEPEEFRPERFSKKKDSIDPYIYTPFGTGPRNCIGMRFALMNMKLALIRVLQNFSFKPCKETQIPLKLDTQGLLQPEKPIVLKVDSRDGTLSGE
SMILES,Drug metabolism (Liver microsome),Drug metabolism (Cytochrome P450 3A4),Ratio [1],Drug metabolism (Cytochrome P450 3A5)
CS(=O)(=O)CC/[N+]([O-])=C/c1ccc(-c2ccc3ncnc(Nc4ccc(OCc5cccc(F)c5)c(Cl)c4)c3c2)o1,metabolite_detected,metabolite_detected,1.11,metabolite_detected
O=Cc1ccc(-c2ccc3ncnc(Nc4ccc(OCc5cccc(F)c5)c(Cl)c4)c3c2)o1,metabolite_detected,metabolite_detected,1.21,metabolite_detected
